Assay results pooled from the literature.
Each line is one published result; the experiments were not run side by side.
Target: Casein kinase I isoform gamma-3 (CSNK1G3, Homo sapiens, UniProt Q9Y6M4)

| Compound | assay | conditions | quantity | result |
| --- | --- | --- | --- | --- |
| COc1cc(Cl)c(C(=O)N[C@@H](CN[C@H]2CC[C@@H](N)CC2)Cc2ccc(C#N)cc2)cc1-c1ccc(CN[C@H](C)c2ccc(C)cc2)o1 | enzyme activity, inhibitor | 1 µM | remaining activity | 96% |
| CO[C@@H](C)c1c(Nc2ccc([C@@H](N(C)C(=O)C3CCS(=O)(=O)CC3)C(F)(F)F)cc2)cnc2cc(Cl)nn12 | cell-free assay, competition with immobilised ligand | 1 µM | remaining binding | 71% |
| CCCS(=O)(=O)Nc1ccc(F)c(C(=O)c2c[nH]c3ncc(-c4ccc(Cl)cc4)cc23)c1F | enzyme activity, inhibitor | 1 µM | inhibition | < 10% |
| C[C@@H]1CCN(C(=O)CC#N)C[C@@H]1N(C)c1ncnc2[nH]ccc12 | cell-free assay, inhibitor | 0.5 µM | remaining signal | 101% |
| Cn1c2c(Cl)c(Cl)ccc2c2cn[nH]c(=O)c21 | thermal stability, DSF | 10 µM | ΔTm | -0.1 °C |
| O=C(O)c1cc(-c2ccc(C3CCNCC3)cc2)c2ccc(-c3ccc(C(F)(F)F)cc3)cc2c1 | cell-free assay, competition with immobilised ligand | 1 µM | remaining binding | 100% |
| CCN1CCC2(CC1)NC(=O)c1c(c3ccc(Cl)c(Cl)c3n1C)C2C#N (racemic) | thermal stability, DSF | 10 µM | ΔTm | 0.8 °C |
| Cc1cnc(NC2CCOCC2)nc1-n1cnc(C(=O)NC(CN)c2cc(F)cc(Cl)c2)c1 (centres unmarked) | enzyme activity, inhibitor, radiometric | 1 µM | remaining activity | 33% |
| CN(c1nccc(-c2cnn3ncccc23)n1)C1CC1 | binding | 1 µM | remaining binding | 100% |
| N#CC1c2c([nH]c3c(Cl)c(Cl)ccc23)C(=O)NC12CCCCC2 (racemic) | thermal stability, DSF | 10 µM | ΔTm | 0.2 °C |
| CCCOc1ccc([C@@H]2[C@@H](C(=O)O)[C@H](c3ccc4c(c3)OCO4)CN2CC(=O)Nc2c(CC)cccc2CC)cc1 | cell-free assay, competition with immobilised ligand | 1 µM | remaining binding | 100% |
| CCC1(CC)NC(=O)c2c(c3ccc(Cl)c(Cl)c3n2C)C1C#N (centres unmarked) | thermal stability, DSF | 10 µM | ΔTm | 0 °C |
| O=C(N[C@H]1CCCCC/C=C\C2C[C@@]2(C(=O)O)NC(=O)[C@@H]2C[C@@H](Oc3ccncc3)CN2C1=O)OC1CCCC1 (some centres unmarked) | binding, competition with immobilised ligand | 1 µM | remaining binding | 100% |
| N#CCCc1ccc2c(c1)-c1[nH]c3ccc([N+](=O)[O-])cc3c1CC(=O)N2 | cell-free assay | 0.5 µM | remaining signal | 89.7% |
| O=C(Nc1cnn(-c2csc(C(=O)NC3COC3)c2)c1)Nc1c(F)cccc1Cl | enzyme activity, inhibitor | 5 µM | remaining activity | 92.6% |
| COc1cc2ncnc(Nc3ccc(Oc4ccccc4)c(C)c3C)c2cc1OC | enzyme activity, inhibitor | 1 µM | inhibition | 3% |
| CCOc1cc(-c2nncn2C)ccc1Nc1ncc2cc(C)nc(NCC(C)(C)C)c2n1 | enzyme activity, inhibitor, FRET | 1 µM | inhibition | < 15% |
| COc1cc(Nc2c(C#N)cnc3cc(OCCCN4CCN(C)CC4)c(OC)cc23)c(Cl)cc1Cl | cell-free assay | 0.5 µM | remaining signal | 98.3% |
| COc1ccc2c(O[C@@H]3C[C@H]4C(=O)N[C@]5(C(=O)O)CC5/C=C\CCCCC[C@H](NC(=O)OC5CCCC5)C(=O)N4C3)cc(-c3csc(NC(=O)C(C)C)n3)nc2c1C (some centres unmarked) | cell-free assay, competition with immobilised ligand | 1 µM | remaining binding | 100% |
| Cn1c2c(Cl)c(Cl)ccc2c2cc[nH]c(=O)c21 | thermal stability, DSF | 10 µM | ΔTm | -0.2 °C |
| CC(C)CC(=O)N1CCc2nc(-c3ccc(Br)cc3)nc(N(C)Cc3ccccc3)c2C1 | cell-free assay, competition with immobilised ligand | 0.1 µM | remaining binding | 100% |
| O=C1NC(=O)c2cc(Nc3ccc(F)cc3)c(Nc3ccc(F)cc3)cc21 | cell-free assay | 0.5 µM | remaining signal | 90.7% |
| Cc1ccc(Nc2nccc(N(C)c3ccc4c(C)n(C)nc4c3)n2)cc1S(N)(=O)=O | enzyme activity, inhibitor | 10 µM | inhibition | 18% |
| O=C1Nc2ccc(Cl)cc2C1=Cc1cc(Cl)c(O)c(Cl)c1 | cell-free assay | 0.5 µM | remaining signal | 93% |
| Cn1c2c(c3ccc(Cl)c(Cl)c31)C(C#N)C1(CCNCC1)NC2=O (racemic) | thermal stability, DSF | 10 µM | ΔTm | 2.9 °C |
| CS(=O)(=O)c1cc(C2(NC(=O)c3cncc4c3cnn4-c3ccc(F)cc3)CC2)ccn1 | cell-free assay, competition with immobilised ligand | 1 µM | remaining binding | 100% |
| CC(C)(C)c1nc2c(s1)c1nc(N)ncc1c1ccc(NS(=O)(=O)c3c(F)cccc3F)c(F)c12 | enzyme activity, inhibitor, radiometric | 1 µM | remaining activity | 86% |
| C[C@@]1(Cc2ccc(C#N)cc2)C(=O)N(c2cc(Cl)cc(Cl)c2)c2ncc(C(=O)NC3(c4nc(C5CCC5)no4)CC3)n21 | cell-free assay, competition with immobilised ligand | 1 µM | remaining binding | 100% |
| CNC(=O)c1cc(Oc2ccc(NC(=O)Nc3ccc(Cl)c(C(F)(F)F)c3)cc2)ccn1 | enzyme activity, inhibitor | 10 µM | inhibition | 2% |
